From publication PMC4157762 (Bioconjugate Chemistry, 2014)

How the values were obtained:
Dynamic light scattering = format: physicochemical; details: DLS at stock concentration, 15 measurements, regularization fit
Summary of the method: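 Samples were spun 15 min at 18 000 g and measured at stock concentration at 100% laser power until intensity readings were consistent. 15 measurements per sample gave the size distribution by regularization fit. Effective radius and aggregation by intensity and by mass were reported. Controls were maleimide-capped XTEN (negative) and BSA (positive), with BSA re-measured after 10 min at 80 °C and 5 min on ice.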

[1] = dosed in rats; cited from earlier work
[2] = format: physicochemical; details: as E13; dimer peak of the precursor before conjugation
Summary of the method: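 Vydac C4 column (5 μm, 300 Å, 4.6 × 150 mm), ambient temperature, 1 mL/min. Equilibrated at 5% B, then a linear gradient of 5–50% B over 45 min. 20 μg protein injected. Absorbance read at 214 nm. The thiol-XTEN precursor was run before conjugation.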

HIV-1Ba-L = test: In vitro antiviral MAGI assay; format: cell-based; details: read-out: IC50 for inhibition of virus replication, MAGI CCR5 cells, 48 h, β-galactosidase read-out (Gal-screen), triplicate
Summary of the method: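 MAGI CCR5 cells are HeLa-derived, express CXCR4, CD4 and CCR5, and carry an HIV-1 LTR–β-galactosidase reporter. Cells were plated at 1 × 10^4 per well and adhered overnight at 37 °C. Medium was replaced with the compound range (up to 10 nM), then HIV-1Ba-L was added. After 48 h, lysates were read with Gal-screen and expressed as % of the no-compound blank. Tested in triplicate with unmodified-peptide and capped-XTEN controls.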

Substance	aggregation by intensity (Dynamic light scattering) [%]	aggregation by mass (Dynamic light scattering) [%]	other results
BSA (not heat treated): BSA (Fermentas), DLS control before heat treatment	0	0	
BSA (heat treated): heat-treated BSA, positive control for aggregation in DLS	92.2	28	
enfuvirtide			half-life in rats [1]: 2.8 h
SAGSPTPGTSESATPESGPGSEPATSGSETPGTSESATPESGPGSEPATSGSETPGTSESATPESGPGTSTEPSEGSAPGTSESATPESGPGSPAGSPTSTEEGSPAGSPTSTEEGSPAGSPTSTEEGTSESATPESGPGTSTEPSEGSAPGTSESATPESGPGSEPATSGSETPGTSESATPESGPGSEPATSGSETPGTSESATPESGPGTSTEPSEGSAPGSPAGSPTSTEEGTSESATPESGPGSEPATSGSETPGTSESATPESGPGSPAGSPTSTEEGSPAGSPTSTEEGTSTEPSEGSAPGTSESATPESGPGTSESATPESGPGTSESATPESGPGSEPATSGSETPGSEPATSGSETPGSPAGSPTSTEEGTSTEPSEGSAPGTSTEPSEGSAPGSEPATSGSETPTAEAAGCGTAEAASASR [XTEN-1]			C4 RPC retention time of suspected disulfide-bonded dimer [2]: 21.2 min
Enfuvirtide			IC50 (HIV-1Ba-L): 0.38 nM
